What was measured:
Format in all cases: functional
[1] = test system: UO-31; test: Growth inhibition of human UO31 cells incubated for 48 hrs by sulforhodamine B assay; settings: UO-31, 48 h
Method in brief: (§1)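 NCI-60 screen run at NCI. Cells grown in RPMI medium with 5% FBS and 2 mM L-glutamine, plated at 5,000–40,000 cells/well, and preincubated 24 h at 37 °C. Time-zero plates were TCA-fixed. Compounds came from DMSO stocks and were tested at five concentrations from 10^-4 to 10^-8 M for 48 h. Cells were then TCA-fixed, stained with 0.4% SRB, and OD read at 515 nm. GI50 is the concentration giving a 50% reduction in net protein increase versus control.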

[2] = test system: HT-29; test: Growth inhibition of human HT-29 cells incubated for 48 hrs by sulforhodamine B assay; settings: HT-29, 48 h
Method in brief: (§2)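 NCI-60 screen. Compounds were dosed at five concentrations spanning 10^-4 to 10^-8 M for 48 h at 37 °C. Cells were TCA-fixed, stained with 0.4% SRB and read at 515 nm against time-zero and vehicle controls. GI50 is the concentration giving a 50% reduction in net protein increase.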

[3] = test system: Malme-3M; test: Growth inhibition of human MALME-3M cells incubated for 48 hrs by sulforhodamine B assay; method in brief: as §2
[4] = test system: MOLT-4; test: Growth inhibition of human MOLT4 cells incubated for 48 hrs by sulforhodamine B assay; settings: MOLT-4, 48 h; method in brief: as §2
[5] = test system: UACC-62; test: Growth inhibition of human UACC62 cells incubated for 48 hrs by sulforhodamine B assay; settings: UACC-62, 48 h; method in brief: as §1
[6] = test system: HCT-15; test: Growth inhibition of human HCT15 cells incubated for 48 hrs by sulforhodamine B assay; settings: HCT-15, 48 h; method in brief: as §2
[7] = test system: RPMI-8226; test: Growth inhibition of human RPMI8226 cells incubated for 48 hrs by sulforhodamine B assay; settings: RPMI-8226, 48 h; method in brief: as §2
[8] = test system: UACC-257; test: Growth inhibition of human UACC257 cells incubated for 48 hrs by sulforhodamine B assay; settings: UACC-257, 48 h; method in brief: as §1
[9] = test system: OVCAR-5; test: Growth inhibition of human OVCAR5 cells incubated for 48 hrs by sulforhodamine B assay; settings: OVCAR-5, 48 h; method in brief: as §2
[10] = test system: NCI/ADR-RES; test: Growth inhibition of human NCI/ADR-RES cells incubated for 48 hrs by sulforhodamine B assay; method in brief: as §2
[11] = test system: NCI-H460; test: Growth inhibition of human NCI-H460 cells incubated for 48 hrs by sulforhodamine B assay; settings: NCI-H460, 48 h; method in brief: as §2
[12] = test system: NCI-H23; test: Growth inhibition of human NCI-H23 cells incubated for 48 hrs by sulforhodamine B assay; settings: NCI-H23, 48 h; method in brief: as §2
[13] = test system: KM12; test: Growth inhibition of human KM12 cells incubated for 48 hrs by sulforhodamine B assay; settings: KM12, 48 h; method in brief: as §2
[14] = test system: SK-OV-3; test: Growth inhibition of human SKOV3 cells incubated for 48 hrs by sulforhodamine B assay; settings: SK-OV-3, 48 h; method in brief: as §2
[15] = test system: K562; test: Growth inhibition of human K562 cells incubated for 48 hrs by sulforhodamine B assay; settings: K562, 48 h; method in brief: as §2
[16] = test system: LOX IMVI; test: Growth inhibition of human LOXIMVI cells incubated for 48 hrs by sulforhodamine B assay; method in brief: as §2
[17] = test system: SF-295; test: Growth inhibition of human SF295 cells incubated for 48 hrs by sulforhodamine B assay; settings: SF-295, 48 h; method in brief: as §2
[18] = Cytotoxicity against human M9-ENL1 cells assessed as reduction in cell viability by trypan blue staining-based assay
Method in brief: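 M9-ENL1 AML cells (MLL-ENL-transduced human blood cells) plated at 10^6 cells/mL in alpha-MEM with 5% human plasma, 20% FBS, SCF, IL-3, IL-7 and FLT3. Drug diluted from DMSO stock into PBS, final DMSO ≤0.5%. After 24 h exposure, dead cells assessed by trypan blue and by flow cytometry (Annexin V/PI or Annexin V/7-AAD). Viability normalized to vehicle; EC50 from dose-response curves; triplicate.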

[19] = test system: HCT-116; test: Growth inhibition of human HCT116 cells incubated for 48 hrs by sulforhodamine B assay; settings: HCT-116, 48 h; method in brief: as §2
[20] = test system: CCRF-CEM; test: Growth inhibition of human CCRF-CEM cells incubated for 48 hrs by sulforhodamine B assay; method in brief: as §2
[21] = test system: A549; test: Growth inhibition of human A549/ATCC cells incubated for 48 hrs by sulforhodamine B assay; settings: A549, 48 h; method in brief: as §2
[22] = test system: OVCAR-8; test: Growth inhibition of human OVCAR8 cells incubated for 48 hrs by sulforhodamine B assay; settings: OVCAR-8, 48 h; method in brief: as §2
[23] = test system: SK-MEL-28; test: Growth inhibition of human SK-MEL-28 cells incubated for 48 hrs by sulforhodamine B assay; settings: SK-MEL-28, 48 h; method in brief: as §2
[24] = test system: SF-268; test: Growth inhibition of human SF268 cells incubated for 48 hrs by sulforhodamine B assay; settings: SF-268, 48 h; method in brief: as §2
[25] = test system: NCI-H226; test: Growth inhibition of human NCI-H226 cells incubated for 48 hrs by sulforhodamine B assay; settings: NCI-H226, 48 h; method in brief: as §2
[26] = test system: MCF7; test: Growth inhibition of human MCF7 cells incubated for 48 hrs by sulforhodamine B assay; settings: MCF7, 48 h; method in brief: as §2
[27] = test system: U-251; test: Growth inhibition of human U251 cells incubated for 48 hrs by sulforhodamine B assay; settings: U-251, 48 h; method in brief: as §1
[28] = test system: A498; test: Growth inhibition of human A498 cells incubated for 48 hrs by sulforhodamine B assay; settings: A498, 48 h; method in brief: as §2
[29] = test system: SN12C; test: Growth inhibition of human SN12C cells incubated for 48 hrs by sulforhodamine B assay; method in brief: as §2
[30] = test system: NCI-H322M; test: Growth inhibition of human NCI-H322M cells incubated for 48 hrs by sulforhodamine B assay; method in brief: as §2
[31] = test system: RXF 393; test: Growth inhibition of human RXF393 cells incubated for 48 hrs by sulforhodamine B assay; settings: RXF 393, 48 h; method in brief: as §2
[32] = test system: SF-539; test: Growth inhibition of human SF539 cells incubated for 48 hrs by sulforhodamine B assay; settings: SF-539, 48 h; method in brief: as §2
[33] = test system: SW-620; test: Growth inhibition of human SW620 cells incubated for 48 hrs by sulforhodamine B assay; settings: SW-620, 48 h; method in brief: as §1
[34] = test system: HL-60(TB); test: Growth inhibition of human HL-60(TB) cells incubated for 48 hrs by sulforhodamine B assay; settings: HL-60, 48 h
Method in brief: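 Performed at NCI's 60-line screen. Cells grown in RPMI with 5% FBS and 2 mM L-glutamine, plated 5,000–40,000 cells/well and incubated 24 h at 37 °C before compound addition. DMSO stocks were diluted in medium with gentamicin, and five concentrations spanning 10^-4 to 10^-8 M were tested. Exposure was 48 h. Cells were fixed with TCA, stained with SRB, and read at 515 nm. GI50 taken from log dose-response curves as 50% reduction in net protein increase versus control.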

[35] = test system: HCC 2998; test: Growth inhibition of human HCC2998 cells incubated for 48 hrs by sulforhodamine B assay; settings: HCC 2998, 48 h; method in brief: as §2
[36] = test system: HOP-92; test: Growth inhibition of human HOP92 cells incubated for 48 hrs by sulforhodamine B assay; settings: HOP-92, 48 h; method in brief: as §2
[37] = test system: SNB-19; test: Growth inhibition of human SNB19 cells incubated for 48 hrs by sulforhodamine B assay; settings: SNB-19, 48 h; method in brief: as §1

C=C1C(=O)O[C@@H]2[C@H]3O[C@]3(C)CC/C=C(/COC(=O)c3cc4cc(Cl)ccc4[nH]3)CC[C@@H]12
GI50 [1]: 1.21 µM
GI50 [2]: 1.33 µM
GI50 [3]: 1.63 µM
GI50 [4]: 0.55 µM
GI50 [5]: 1.67 µM
GI50 [6]: 1 µM
GI50 [7]: 0.81 µM
GI50 [8]: 1.7 µM
GI50 [9]: 1.53 µM
GI50 [10]: 1.45 µM
GI50 [11]: 1.72 µM
GI50 [12]: 1.63 µM
GI50 [13]: 2.15 µM
GI50 [14]: 10.2 µM
GI50 [15]: 1.14 µM
GI50 [16]: 0.81 µM
GI50 [17]: 3.18 µM
EC50 [18]: 3.8 µM
GI50 [19]: 0.7 µM
GI50 [20]: 0.39 µM
GI50 [21]: 1.69 µM
GI50 [22]: 1.34 µM
GI50 [23]: 1.58 µM
GI50 [24]: 1.44 µM
GI50 [25]: 1.8 µM
GI50 [26]: 0.86 µM
GI50 [27]: 1.75 µM
GI50 [28]: 2.65 µM
GI50 [29]: 1.7 µM
GI50 [30]: 4 µM
GI50 [31]: 1.38 µM
GI50 [32]: 1.44 µM
GI50 [33]: 1.4 µM
GI50 [34]: 0.44 µM
GI50 [35]: 1.4 µM
GI50 [36]: 1.25 µM
GI50 [37]: 2.91 µM

C=C1C(=O)O[C@@H]2C3O[C@]3(C)CC/C=C(\C)CC[C@@H]12 (stereo partly drawn)
GI50 [1]: 41.9 µM
GI50 [2]: 23.5 µM
GI50 [3]: 13.8 µM
GI50 [4]: 14.3 µM
GI50 [5]: 16.8 µM
GI50 [6]: 10.2 µM
GI50 [7]: 8.2 µM
GI50 [8]: 14.4 µM
GI50 [9]: 34.1 µM
GI50 [10]: 15 µM
GI50 [11]: 18.8 µM
GI50 [12]: 20.2 µM
GI50 [13]: 16.2 µM
GI50 [14]: 54.7 µM
GI50 [15]: 22.6 µM
GI50 [16]: 8.24 µM
GI50 [17]: 28.9 µM
EC50 [18]: 5.5 µM
GI50 [19]: 10.8 µM
GI50 [20]: 9.16 µM
GI50 [21]: 91.8 µM
GI50 [22]: 17.1 µM
GI50 [23]: 21 µM
GI50 [24]: 25.1 µM
GI50 [25]: 20.5 µM
GI50 [26]: 16.4 µM
GI50 [27]: 41.5 µM
GI50 [28]: 7.04 µM
GI50 [29]: 22.8 µM
GI50 [30]: 21.7 µM
GI50 [31]: 12.2 µM
GI50 [32]: 18.9 µM
GI50 [33]: 14.5 µM
GI50 [34]: 5.71 µM
GI50 [35]: 24.1 µM
GI50 [36]: 13.5 µM
GI50 [37]: 70.9 µM

C=C1C(=O)O[C@@H]2[C@H]3O[C@]3(C)CC/C=C(/COC(=O)CCCc3c[nH]c4ccccc34)CC[C@@H]12
GI50 [1]: 1.41 µM
GI50 [2]: 1.71 µM
GI50 [3]: 1.79 µM
GI50 [4]: 1.53 µM
GI50 [5]: 1.84 µM
GI50 [6]: 1.61 µM
GI50 [7]: 2.31 µM
GI50 [8]: 2.03 µM
GI50 [9]: 1.89 µM
GI50 [10]: 2.9 µM
GI50 [11]: 4.54 µM
GI50 [12]: 1.72 µM
GI50 [13]: 1.89 µM
GI50 [14]: 17.3 µM
GI50 [15]: 2.6 µM
GI50 [16]: 1.55 µM
GI50 [17]: 5.69 µM
EC50 [18]: 2 µM
GI50 [19]: 0.96 µM
GI50 [20]: 0.75 µM
GI50 [21]: 5.47 µM
GI50 [22]: 3.38 µM
GI50 [23]: 1.7 µM
GI50 [24]: 1.69 µM
GI50 [25]: 2.04 µM
GI50 [26]: 1.42 µM
GI50 [27]: 1.95 µM
GI50 [28]: 11.9 µM
GI50 [29]: 1.9 µM
GI50 [30]: 13.8 µM
GI50 [31]: 1.46 µM
GI50 [32]: 1.63 µM
GI50 [33]: 1.84 µM
GI50 [34]: 1.63 µM
GI50 [35]: 1.79 µM
GI50 [36]: 1.68 µM
GI50 [37]: 2.59 µM

C=C1C(=O)O[C@@H]2[C@H]3O[C@]3(C)CC/C=C(/COC(=O)c3cn(C)c4ccccc34)CC[C@@H]12
GI50 [1]: 0.77 µM
GI50 [2]: 0.52 µM
GI50 [3]: 1.62 µM
GI50 [4]: 0.57 µM
GI50 [5]: 1.26 µM
GI50 [6]: 0.53 µM
GI50 [7]: 0.21 µM
GI50 [8]: 1.32 µM
GI50 [9]: 1.56 µM
GI50 [10]: 2.15 µM
GI50 [11]: 1.73 µM
GI50 [12]: 1.93 µM
GI50 [13]: 1.83 µM
GI50 [14]: 4.33 µM
GI50 [15]: 0.4 µM
GI50 [16]: 0.22 µM
GI50 [17]: 2.41 µM
EC50 [18]: 7.2 µM
GI50 [19]: 1.02 µM
GI50 [20]: 0.21 µM
GI50 [21]: 1.82 µM
GI50 [22]: 0.8 µM
GI50 [23]: 1.55 µM
GI50 [24]: 1.3 µM
GI50 [25]: 1.48 µM
GI50 [26]: 0.4 µM
GI50 [27]: 1.42 µM
GI50 [28]: 1.59 µM
GI50 [29]: 0.71 µM
GI50 [30]: 3.01 µM
GI50 [31]: 0.58 µM
GI50 [32]: 0.74 µM
GI50 [33]: 0.3 µM
GI50 [34]: 1.54 µM
GI50 [35]: 1.81 µM
GI50 [36]: 0.36 µM
GI50 [37]: 1.59 µM

Reference: ChEMBL document CHEMBL4138104, “Indole carboxylic acid esters of melampomagnolide B are potent anticancer agents against both hematological and solid tumor cells” (Eur J Med Chem, 2017)
